Reference: ChEMBL document CHEMBL1143989, “New anti-viral drugs for the treatment of the common cold” (Bioorg Med Chem, 2008)
Values after ≈ are worked out from the molar mass of the structure shown. Active and inactive are the calls of the source. No cut-off for these calls is given here.

Assays:
[1] = target: T1, Human rhinovirus A protease (Human rhinovirus sp.) (UniProt Q4U254); assay: Inhibition of HRV14 3C protease at 10 uM; details: rhinovirus B14
T1 sequence (whole entry): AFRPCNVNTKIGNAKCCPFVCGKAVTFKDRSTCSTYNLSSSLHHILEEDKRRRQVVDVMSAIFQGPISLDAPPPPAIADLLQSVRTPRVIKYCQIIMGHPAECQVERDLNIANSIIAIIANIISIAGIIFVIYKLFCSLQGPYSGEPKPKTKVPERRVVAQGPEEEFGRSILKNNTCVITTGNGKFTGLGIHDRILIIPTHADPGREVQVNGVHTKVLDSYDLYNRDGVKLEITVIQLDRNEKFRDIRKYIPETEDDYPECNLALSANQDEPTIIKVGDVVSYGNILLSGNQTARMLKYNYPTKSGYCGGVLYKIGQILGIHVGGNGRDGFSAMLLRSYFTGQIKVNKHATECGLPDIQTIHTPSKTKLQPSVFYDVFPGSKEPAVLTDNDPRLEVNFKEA
Summary of the method: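 Recombinant HRV14 3C protease at 0.7 uM with EALFQ-pNA chromogenic substrate, compound at 10 µM final, 1% DMSO final. Buffer: 25 mM Hepes pH 7.5, 150 mM NaCl, 0.12 mM DTT, 1 mM EDTA. Started by adding enzyme; A405 read at 0 and 60 min at 30 °C. Percent inhibition vs uninhibited control; duplicates, mean ± SD.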

[2] = target: T1, Human rhinovirus A protease (Human rhinovirus sp.); assay: Inhibition of HRV14 3C protease in presence of dithiothreitol; details: rhinovirus B14
[3] = target: T1, Human rhinovirus A protease (Human rhinovirus sp.); assay: Inhibition of HRV14 3C protease at 0.1 uM; details: rhinovirus B14
[4] = target: T1, Human rhinovirus A protease (Human rhinovirus sp.); assay: Inhibition of HRV14 3C protease at 1 uM; details: rhinovirus B14
[5] = Inhibition of HRV 3C protease; set-up: species or system Human rhinovirus sp.
[6] = target: T1, Human rhinovirus A protease (Human rhinovirus sp.); assay: Inhibition of HRV14 3C protease at 0.16 to 100 uM; details: rhinovirus B14
Summary of the method: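 Colorimetric HRV14 3C protease assay: 0.7 uM enzyme, EALFQ-pNA substrate, Hepes pH 7.5 buffer with 0.12 mM DTT and 1 mM EDTA. Compound tested across 0.16 to 100 µM; p-nitroaniline release read at 405 nm after 60 min at 30 °C.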

Influenza A virus = assay: Antiviral activity against WSN influenza A virus; format: functional, organism-based
Summary of the method: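 Cell-based antiviral test in the VERO/MDCK cell set, run on 24-well plates by analogy with the HeLa/rhinovirus method. Activity was scored after 48 h of incubation at 37 °C under 5% CO2.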

Human alphaherpesvirus 2 = assay: Antiviral activity against HSV2; format: functional, organism-based
rhinovirus B14 = assay: Antiviral activity against HRV14; format: functional, organism-based; details: Rhinovirus B; read-out: ID50 (the source's name)
Summary of the method: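 HeLa (Ohio) monolayers at 33 °C, 3% CO2, in DMEM with 1% non-essential amino acids and 10% FCS. Infected with HRV-14 at MOI 0.1, then decreasing compound amounts added. After 24 h, freeze-thaw; supernatant titrated under 2% nutrient agar and plaques counted after neutral red staining. ID50 derived from plaque counts.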

[7] = Cytotoxicity against human HeLa cells after 5 days; format: cell-based; details: read-out: Maximal non-toxic dose 50
Summary of the method: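 HeLa (Ohio strain) cells plated at about 10^4 cells per ml in 24-well plates, kept at 33 °C in 3% CO2 in DMEM with 1% non-essential amino acids and 10% FCS. Exposed to decreasing compound concentrations for 5 days; viability read by neutral red uptake. MNTD50 (dose inhibiting less than 50% replication vs control) obtained by regression; triplicate.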

[8] = target: T1, Human rhinovirus A protease (Human rhinovirus sp.); assay: Inhibition of HRV14 3C protease at 1 mM; details: rhinovirus B14

Structure (SMILES) | inhibition [1] | Activity [2] | inhibition [3] | inhibition [4] | further results
NC(=O)c1cccc(C(=O)C(Br)Br)c1 | > 50% | – | – | – | –
CCOC(=O)/C=C/[C@H](C[C@@H]1CCNC1=O)NC(=O)[C@@H](CC(=O)[C@@H](NC(=O)c1cc(C)on1)C(C)C)Cc1ccc(F)cc1 | – | inactive | – | – | –
NC(=O)c1cccc(C(=O)C(Cl)Cl)c1 | > 50% | – | – | – | –
NC(=O)c1cc(Cc2ccc3ccccc3c2)cc(C(=O)C(Br)Br)c1 | > 70% | – | – | – | –
NC(=O)c1cc(C(=O)CBr)cc(C(=O)Nc2ccc3ccccc3c2)c1 | 80% | inactive | 5% | 19% | –
CCOC(=O)/C=C/[C@H](CCC(N)=O)CC(=O)[C@H](Cc1ccccc1)NC(=O)[C@H](CC(C)C)NC(=O)OCc1ccccc1 | – | – | – | – | IC50 [5]: 0.54 µM
NC(=O)c1cc(Cc2ccc3ccccc3c2)cc(C(=O)CBr)c1 | 83% | inactive | 12% | 39% | –
NC(=O)c1cc(C(=O)CBr)cc(C(=O)Nc2ccccc2)c1 | 86% | inactive | 8% | 27% | –
NC(=O)c1cc(Cc2ccccc2)cc(C(=O)C(Br)Br)c1 | 75% | inactive | 14% | 27% | –
CCOC(=O)CCn1c(=O)c2ccccc2n(CC(=O)c2ccccc2)c1=O | – | – | – | – | IC50 [5]: 55.4 µM
O=C(CBr)c1ccc2c(c1)C(=O)NC2 | 70% | inactive | 0% | 25% | –
NC(=O)c1cccc(C(=O)C(F)(F)F)c1 | – | – | – | – | Activity [6]: inactive
NC(=O)CCN(NC(=O)[C@H](Cc1ccccc1)NC(=O)OCc1ccccc1)C(=O)CBr | – | – | – | – | IC50 [5]: 0.048 µM
NC(=O)c1cccc(C(=O)CBr)c1 | 85% | inactive | 4% | 23% | Activity (Influenza A virus): Active; Activity (Human alphaherpesvirus 2): Active; IC50 (rhinovirus B14): 25 µg/mL (≈ 103 µM); MNTC at 120 h [7]: > 100 µg/mL
CC(=O)N[C@@H](CC(C)C)C(=O)N[C@@H](CC(C)C)C(=O)N[C@H](C=O)CCCNC(=N)N | – | – | – | – | inhibition [8]: 57%
NC(=O)c1cc(Cc2ccc3ccccc3c2)cc(C(=O)CCl)c1 | 81% | inactive | 25% | 61% | IC50 (rhinovirus B14): > 0.75 µg/mL; MNTC at 120 h [7]: 0.75 µg/mL
NC(=O)c1cc(Cc2ccccc2)cc(C(=O)CCl)c1 | 91% | inactive | 14% | 79% | IC50 (rhinovirus B14): > 0.75 µg/mL; MNTC at 120 h [7]: 0.75 µg/mL
NC(=O)c1cc(Cc2ccccc2)cc(C(=O)CBr)c1 | 68% | inactive | 0% | 30% | –
NC(=O)c1cccc(C(=O)CCl)c1 | > 50% | – | – | – | MNTC at 120 h [7]: 3.12 µg/mL
